Laboratory results published in ChEMBL document CHEMBL2401724, “Synthesis and structure--activity relationships of N²-alkylated quaternary β-carbolines as novel antitumor agents” (Eur J Med Chem, 2013).

What was measured:
[1] = Antitumor activity against mouse Sarcoma 180 cells allografted in mouse assessed as tumor growth inhibition at 6 mg/kg, ip qd administered for 7 days measured after 21 days relative to control; assay type: functional; conditions: Sarcoma-180, ip, route intraperitoneal, read-out: TGI
Summary of the method: (§1)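 Tumour cells (S180 sarcoma or Lewis lung) were first grown in mice for 7 days, then harvested. Viable cells (2 × 10⁶/mouse) were injected s.c. into the armpit. Groups of 10 female mice received the compound i.p. once daily for 7 consecutive days, starting 24 h after inoculation. Cyclophosphamide 30 mg/kg served as positive control and vehicle as negative control. Body weights were taken every 3 days. Mice were killed on day 21 post-inoculation, and tumours were excised and weighed to calculate the inhibition rate versus control.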

[2] = Acute toxicity in ip dosed C57BL/6 mouse after 14 days; assay type: organism-based; conditions: in vivo
Summary of the method: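 C57BL/6 mice (9–12 weeks, 18–22 g), single i.p. dose; watched continuously for 2 h, intermittently over 24 h, then occasionally to day 14 for behaviour, deaths and delayed effects. Survivors killed at day 14; heart, liver, kidneys inspected macroscopically, early deaths also examined. LD50 derived graphically.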

[3] = test system: BGC-823; experiment: Cytotoxicity against human BGC823 cells by MTT assay; assay type: functional, cell-based
Summary of the method: (§2)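 Cell lines were cultured in 96-well microtitre plates at 37 °C in humidified 5% CO₂. Compounds were dissolved in DMSO, at ≤2% (v/v) final in the growth medium. Viability was read by MTT staining, expressed relative to untreated cells.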

[4] = Cytotoxicity against mouse LLC cells by MTT assay; assay type: functional, cell-based; conditions: Lewis lung carcinoma; summary of the method: as §2
[5] = test system: SK-OV-3; experiment: Cytotoxicity against human SKOV3 cells by MTT assay; assay type: functional, cell-based; summary of the method: as §2
[6] = Cytotoxicity against human ECA109 cells by MTT assay; assay type: functional, cell-based; conditions: ECa-109; summary of the method: as §2
[7] = test system: 769-P; experiment: Cytotoxicity against human 769-P cells by MTT assay; assay type: functional, cell-based; summary of the method: as §2
[8] = test system: A-375; experiment: Cytotoxicity against human A375 cells by MTT assay; assay type: functional, cell-based; summary of the method: as §2
[9] = test system: CWR22R; experiment: Cytotoxicity against human 22Rv1 cells by MTT assay; assay type: functional, cell-based; summary of the method: as §2
[10] = test system: HT-29; experiment: Cytotoxicity against human HT-29 cells by MTT assay; assay type: functional, cell-based; summary of the method: as §2
[11] = test system: HepG2; experiment: Cytotoxicity against human HepG2 cells by MTT assay; assay type: functional, cell-based; summary of the method: as §2
[12] = test system: MCF7; experiment: Cytotoxicity against human MCF7 cells by MTT assay; assay type: functional, cell-based; summary of the method: as §2
[13] = Antitumor activity against mouse Sarcoma 180 cells allografted in mouse assessed as tumor growth inhibition at 0.5 mg/kg, ip qd administered for 7 days measured after 21 days relative to control; assay type: functional; conditions: Sarcoma-180, ip, route intraperitoneal, read-out: TGI; summary of the method: as §1
[14] = test system: Lewis lung carcinoma cell line; experiment: Antitumor activity against mouse LLC cells allografted in mouse assessed as tumor growth inhibition at 0.5 mg/kg, ip qd administered for 7 days measured after 21 days relative to control; assay type: functional; conditions: route intraperitoneal, read-out: TGI; summary of the method: as §1
[15] = test system: Lewis lung carcinoma cell line; experiment: Antitumor activity against mouse LLC cells allografted in mouse assessed as tumor growth inhibition at 1.25 mg/kg, ip qd administered for 7 days measured after 21 days relative to control; assay type: functional; conditions: route intraperitoneal, read-out: TGI; summary of the method: as §1
[16] = Antitumor activity against mouse Sarcoma 180 cells allografted in mouse assessed as tumor growth inhibition at 1.25 mg/kg, ip qd administered for 7 days measured after 21 days relative to control; assay type: functional; conditions: Sarcoma-180, ip, route intraperitoneal, read-out: TGI; summary of the method: as §1
[17] = test system: Lewis lung carcinoma cell line; experiment: Antitumor activity against mouse LLC cells allografted in mouse assessed as tumor growth inhibition at 30 mg/kg, ip qd administered for 7 days measured after 21 days relative to control; conditions: read-out: TGI
[18] = Antitumor activity against mouse Sarcoma 180 cells allografted in mouse assessed as tumor growth inhibition at 30 mg/kg, ip qd administered for 7 days measured after 21 days relative to control; conditions: Sarcoma-180, ip, read-out: TGI

Row | SMILES | inhibition in vivo at 6 mg/kg [1] [%] | LD50 at 336 h [2] [mg/kg] | IC50 [3] [µM] | IC50 [4] [µM] | IC50 [5] [µM] | IC50 [6] [µM] | IC50 [7] [µM] | IC50 [8] [µM] | IC50 [9] [µM] | IC50 [10] [µM] | IC50 [11] [µM] | IC50 [12] [µM] | inhibition in vivo at 0.5 mg/kg [13] [%] | inhibition in vivo at 0.5 mg/kg [14] [%] | inhibition in vivo at 1.25 mg/kg [15] [%] | inhibition in vivo at 1.25 mg/kg [16] [%] | inhibition in vivo at 30 mg/kg [17] [%] | inhibition in vivo at 30 mg/kg [18] [%]
1 | Clc1cccc(C[n+]2ccc3c4ccccc4n(CCCc4ccccc4)c3c2)c1.[Br-] | 43.5 | 30 | 9.8 | 6.5 | 13.8 | 7.9 | 21.9 | 24.6 | 9.7 | 16.5 | 19 | 14.3 |  |  |  |  |  | 
2 | O=[N+]([O-])c1ccc(C[n+]2ccc3c4ccccc4n(CCCc4ccccc4)c3c2)cc1 |  |  | 39.7 | 2.2 | 17.4 | 7.6 | 8.3 | 12.3 | 5.6 | 12.6 | 19.9 | 24.5 |  |  |  |  |  | 
3 | c1ccc(CCCn2c3ccccc3c3cc[n+](CCc4ccccc4)cc32)cc1 |  |  | 10.4 | < 2 | 8.4 | 8.1 | 14 | 12.2 | 4 | 3.3 | 14 | 12.5 |  |  |  |  |  | 
4 | c1ccc(CCCn2c3ccccc3c3cc[n+](CCCc4ccccc4)cc32)cc1 |  |  | 9.4 | < 2 | 10.8 | 5.3 | 3.3 | 3.2 | 4.9 | 3.4 | 4 | 3.7 |  |  |  |  |  | 
5 | Cc1c2c(cc[n+]1Cc1ccccc1)c1ccccc1n2CCCc1ccccc1.[Br-] |  | 2.5 | 6.9 | < 2 | 7.6 | 6.8 | 5.3 | 8.5 | 1.8 | 14.6 | 5.8 | 7 | 51 | 33.1 |  |  |  | 
6 | c1ccc(CCCn2c3ccccc3c3cc[n+](Cc4ccccc4)c(-c4ccccc4)c32)cc1 |  |  | < 2 | < 2 | < 2 | 5.1 | 3 | 5.9 | 3.7 | 10.8 | 4.8 | 3.7 |  |  |  |  |  | 
7 | COc1ccc(-c2c3c(cc[n+]2Cc2ccccc2)c2ccccc2n3CCCc2ccccc2)cc1.[Br-] |  | 6.25 | 3.2 | < 2 | 5.2 | 12.3 | < 2 | < 2 | 1.8 | 2.4 | 3.3 | 2.2 |  |  | 23.9 | 41.4 |  | 
8 | c1ccc(CCCn2c3ccccc3c3cc[n+](Cc4ccccc4)c(-c4ccsc4)c32)cc1 |  |  | 4 | 3.1 | 14.6 | 27.2 | 14.6 | 27.9 | 8.4 | 31.3 | 36.7 | 29.2 |  |  |  |  |  | 
9 | Cn1c2ccccc2c2cc[n+](Cc3ccccc3)cc21 |  |  | 13.2 | 8.4 | 55.2 | 95.9 | 22.5 | 37.3 | 8.4 | 59.1 | > 100 | > 100 |  |  |  |  |  | 
10 | CCn1c2ccccc2c2cc[n+](Cc3ccccc3)cc21 |  |  | > 100 | 5.1 | 27.6 | 36.7 | 38.5 | 54.3 | 5.6 | > 100 | > 100 | > 100 |  |  |  |  |  | 
11 | CC(C)n1c2ccccc2c2cc[n+](Cc3ccccc3)cc21 |  |  | 61.5 | < 2 | 6.6 | 7.6 | 30.8 | 24.5 | 3.6 | > 100 | 58.7 | 54.8 |  |  |  |  |  | 
12 | C=CCn1c2ccccc2c2cc[n+](Cc3ccccc3)cc21 |  |  | > 100 | 4.6 | 12.6 | 21.4 | 21.9 | 11.3 | < 2 | > 100 | 67.8 | 72.6 |  |  |  |  |  | 
13 | CCCCn1c2ccccc2c2cc[n+](Cc3ccccc3)cc21 |  |  | 68.1 | < 2 | 4.7 | 8.6 | 19.8 | 19.6 | < 2 | 83.8 | 29 | 34.1 |  |  |  |  |  | 
14 | CC(C)Cn1c2ccccc2c2cc[n+](Cc3ccccc3)cc21 |  |  | 60.7 | 8 | 27.7 | 35.7 | 11.6 | 28.4 | 9.6 | 87.7 | 36.6 | 39.2 |  |  |  |  |  | 
15 | CCCCCCn1c2ccccc2c2cc[n+](Cc3ccccc3)cc21 |  |  | 5.2 | < 2 | 7.3 | 13.9 | 2.7 | 6.8 | < 2 | 16 | 13.9 | 11.1 |  |  |  |  |  | 
16 | CCCCCCCCn1c2ccccc2c2cc[n+](Cc3ccccc3)cc21 |  |  | 2.5 | < 2 | 3.2 | 5.1 | < 2 | 3.1 | 2.9 | 10.9 | 6.5 | 4.1 |  |  |  |  |  | 
17 | Fc1ccc(Cn2c3ccccc3c3cc[n+](Cc4ccccc4)cc32)cc1 |  |  | 6.3 | < 2 | 10.5 | 35.4 | 6 | 4.7 | 3.5 | 28.9 | 23.4 | 17.8 |  |  |  |  |  | 
18 | Clc1cccc(Cn2c3ccccc3c3cc[n+](Cc4ccccc4)cc32)c1 |  |  | 20.3 | < 2 | 7.9 | 23.3 | 3.5 | 7 | 4.2 | 26.9 | 16.5 | 20.3 |  |  |  |  |  | 
19 | COc1ccc(Cn2c3ccccc3c3cc[n+](Cc4ccccc4)cc32)cc1.[Br-] |  | 19.5 | 17.8 | 4.2 | 19.9 | 54.3 | 7.6 | 9.5 | 4.8 | 19.2 | 15.9 | 18.7 |  |  |  |  |  | 
20 | C[n+]1ccc2c3ccccc3n(CCCc3ccccc3)c2c1 |  |  | 40.6 | 2.4 | > 100 | 60 | 19.9 | 41.5 | 4.3 | 97.3 | 90.8 | 75.6 |  |  |  |  |  | 
21 | CC[n+]1ccc2c3ccccc3n(CCCc3ccccc3)c2c1 |  |  | 88 | 4.3 | > 100 | 55.5 | 34.2 | 45.1 | 2.5 | 54.2 | 92.1 | 98.7 |  |  |  |  |  | 
22 | CCCC[n+]1ccc2c3ccccc3n(CCCc3ccccc3)c2c1 |  |  | 15.4 | < 2 | 15.8 | 41.5 | 13.4 | 12.2 | 3.4 | 62.7 | 45.5 | 38.7 |  |  |  |  |  | 
23 | CCCCCC[n+]1ccc2c3ccccc3n(CCCc3ccccc3)c2c1 |  |  | 2.3 | < 2 | < 2 | 2.5 | 2.5 | 2.9 | 2.2 | 2.3 | 4.3 | 3.9 |  |  |  |  |  | 
24 | CCCCCCCC[n+]1ccc2c3ccccc3n(CCCc3ccccc3)c2c1 |  |  | 7.4 | < 2 | 5.9 | 22.8 | < 2 | < 2 | 4.3 | 18.6 | 4.7 | 2.9 |  |  |  |  |  | 
25 | CCCCCCCCCC[n+]1ccc2c3ccccc3n(CCCc3ccccc3)c2c1 |  |  | 57 | 15.7 | 57 | 23.2 | < 2 | < 2 | 6.9 | 31.3 | < 2 | < 2 |  |  |  |  |  | 
26 | O=P1(N(CCCl)CCCl)NCCCO1 (stereo unspecified) [CYCLOPHOSPHAMIDE ANHYDROUS] |  |  |  |  |  |  |  |  |  |  |  |  |  |  |  |  | 87.3 | 85.6
